Assay results gathered from unrelated publications.
Target: Tyrosine-protein kinase TXK (TXK, Homo sapiens, UniProt P42681)
Residues used in one study (P42681 1-527): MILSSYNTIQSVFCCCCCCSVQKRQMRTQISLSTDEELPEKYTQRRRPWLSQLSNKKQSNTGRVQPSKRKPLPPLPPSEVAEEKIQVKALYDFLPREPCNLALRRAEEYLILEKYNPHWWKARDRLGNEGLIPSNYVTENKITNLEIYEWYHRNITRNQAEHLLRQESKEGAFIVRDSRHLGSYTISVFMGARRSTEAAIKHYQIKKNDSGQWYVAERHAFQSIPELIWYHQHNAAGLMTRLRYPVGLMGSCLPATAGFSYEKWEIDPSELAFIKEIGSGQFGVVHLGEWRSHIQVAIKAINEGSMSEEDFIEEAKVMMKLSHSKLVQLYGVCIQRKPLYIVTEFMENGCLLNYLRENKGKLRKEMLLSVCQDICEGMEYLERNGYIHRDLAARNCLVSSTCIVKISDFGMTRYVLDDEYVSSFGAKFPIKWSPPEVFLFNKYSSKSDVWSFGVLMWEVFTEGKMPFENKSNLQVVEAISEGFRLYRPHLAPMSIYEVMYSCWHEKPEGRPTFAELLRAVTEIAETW

O=C(Nc1cnn(-c2csc(C(=O)NC3COC3)c2)c1)Nc1ccccc1Cl has a remaining activity of 89.8% (enzyme activity, inhibitor; 5 µM).
For Cc1c(NC(=O)c2cc(C(N)=O)nc3cc(F)ccc23)c(C(F)(F)F)nn1Cc1ccc(C#N)cc1, the remaining binding was 99% (binding, competition with immobilised ligand; 1 µM).
COc1cc2ncnc(Nc3ccc(Oc4ccccc4)cc3C)c2cc1OC has an inhibition of 16% (enzyme activity, inhibitor; 1 µM).
With Oc1ccc(-c2nc(-c3ccncc3)c(-c3ccc(F)cc3)[nH]2)cc1 the remaining signal was 78.5% (cell-free assay; 0.5 µM).
CN(C(=O)c1ccccc1)c1cc(N(C)c2ccc3c(c2)CCc2ccc(C(=O)NCCN4CCOCC4)cc2C3=O)ccc1F gave a remaining binding of 79% (binding, competition with immobilised ligand; 1 µM).
N#CCCc1ccc2c(c1)-c1[nH]c3ccc([N+](=O)[O-])cc3c1CC(=O)N2 has a remaining signal of 67.6% (cell-free assay; 0.5 µM).
The activity vs control of Cc1ccc(C(=O)NCc2ccsc2)cc1C#Cc1cn(C(C)C)c2ncnc(N)c12 is reported as 36% (enzyme activity, inhibitor; 1 µM).
For Cc1ccc(C(=O)Nc2ccc(CN3CCN(C)CC3)c(C(F)(F)F)c2)cc1C#Cc1cnc2cccnn12, the remaining activity was 25% (enzyme activity, inhibitor; 23.5 nM).
Cc1sc(C(=O)NC2COC2)cc1-n1cc(NC(=O)Nc2c(F)cccc2Cl)cn1 has a remaining activity of 76.7% (enzyme activity, inhibitor; 10 µM).
CCN(CC)c1ccc(C2=NNC(=O)CC2C)cc1[N+](=O)[O-] (stereo not shown) has a remaining activity of 84% (enzyme activity, inhibitor; 10 µM).
With Cc1cnc(NC2CCOCC2)nc1-n1cnc(C(=O)NC(CN)c2cc(F)cc(Cl)c2)c1 (stereo not shown) the remaining activity was 102% (enzyme activity, inhibitor, radiometric; 1 µM).
For Cn1nc(C(=O)NCc2ccc(C(=O)O)cc2)cc1-c1ccc2[nH]ccc2c1, the remaining binding was 90% (binding, competition with immobilised ligand; 0.1 µM).
O=C1NC(=O)c2cc(Nc3ccc(F)cc3)c(Nc3ccc(F)cc3)cc21 has a remaining signal of 84.1% (cell-free assay; 0.5 µM).
O=C(NS(=O)(=O)c1ccc(NCC2CCOCC2)c([N+](=O)[O-])c1)c1ccc(N2CCN(Cc3ccc(C(F)(F)F)cc3-c3ccc(Cl)cc3)CC2)cc1Oc1cnc2[nH]ccc2c1 gave a remaining binding of 94% (cell-free assay, competition with immobilised ligand; 1 µM).
CC(C)(C)c1nc2c(s1)c1nc(N)ncc1c1ccc(NS(=O)(=O)c3c(F)cccc3F)c(F)c12 has a remaining activity of 71% (enzyme activity, inhibitor, radiometric; 1 µM).
With O=C(N[C@H]1CCCCC/C=C\C2C[C@@]2(C(=O)O)NC(=O)[C@@H]2C[C@@H](Oc3ccncc3)CN2C1=O)OC1CCCC1 (stereo partly shown) the remaining binding was 87% (binding, competition with immobilised ligand; 1 µM).
The activity vs control of Cc1cc(NC(=O)c2cccc3cc(-c4cccc5[nH]nc(N)c45)ccc23)ccc1F is reported as 123% (enzyme activity, inhibitor; 0.1 µM).
The remaining binding of NS(=O)(=O)c1cc(NC(=O)Cc2ccccc2)ccc1Oc1cccc(Cl)c1 is reported as 92% (binding, competition with immobilised ligand; 1 µM).
The remaining activity of Nc1ncnc2occ(-c3ccc(NC(=O)Nc4cc(C(F)(F)F)ccc4F)cc3)c12 is reported as 14% (enzyme activity, inhibitor; 20 µM).
